Screening results: PubChem BioAssay, Johns Hopkins Ion Channel Center
TRPC4 inh: TRPC4 (mouse) channel inhibition. B-score at 10 µM. actives 0.39% (n = 300,000). HEK293 TRPC4beta/mu-opioid, DAMGO-evoked Fluo4 calcium flux; stronger effect = lower value. Q9QUQ5;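 active = B-score over 3 SD under the library average, no early fluorescence shift, positive overall ratio signal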
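Assay system: TRPC4beta/mu-opioid receptor HEK293 cell line; compound dosing: single concentration per test compound; detection: Fluo4 Ca2+ flux fluorescence; evaluation: per-well B score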
TRPC4 agonist: opens the mouse TRPC4 cation channel. Q9QUQ5. HEK293 TRPC4beta/mu-opioid, Fluo4 calcium fluorescence; stronger effect = higher value. B-score at 10 µM. actives 0.49% (n = 310,000);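 active = B-score above 5 SD of library B-scores, and initial fluorescence ratio not above library mean plus 5 SD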;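 also: positive B-score marks a calcium rise read as TRPC4 activation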
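Assay system – TRPC4beta and mu-opioid receptor HEK293 stable cells · Measured by – Fluo4 fluorescence, kinetic · Schedule – dye loading 45 min room temperature, 110 s kinetic read · Read-out – B-scored integrated calcium fluorescence ratio · Controls – buffer and maximal DAMGO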
TRPC4 PAM: TRPC4 (mouse) allosteric potentiation. actives 0.42% (n = 310,000). B-score at 10 µM. HEK293 TRPC4beta/mu-opioid, DAMGO EC20, Fluo-4 Ca2+ flux; stronger effect = higher value;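 active = B-score of calcium response area above 5 SD of library B-scores, with initial fluorescence ratio within 5 SD of library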
TRPC6 act: mouse TRPC6 channel activation; AID 2550; B-score at 10 µM; HEK293-TRPC6 membrane potential dye fluorescence; stronger effect = higher value; Q61143; actives 0.13% (n = 310,000);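 active = B-score of the integrated fluorescence ratio above library mean plus 3 SD, and starting fluorescence ratio within library mean plus 5 SD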;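 also: higher score means more depolarization so channel activation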
TRPC6 inh: mouse TRPC6 channel inhibition. AID 2553. Q61143. HEK293-TRPC6, membrane potential dye, ACh-evoked depolarization; stronger effect = lower value. B-score at 10 µM. actives 1.1% (n = 310,000);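 active = B-score under library mean minus 3 SD, initial fluorescence not abnormally high, positive integrated signal ratio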;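 also: B-score derived from integrated fluorescence ratio over the kinetic read; more negative B-score means stronger inhibition of depolarization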
Kir21 inh: blocks the mouse Kir2.1 inward-rectifier potassium channel. P35561. HEK293-Kir2.1, FluxOR thallium flux fluorescence; stronger effect = lower value. B-score at 10 µM. actives 0.85% (n = 310,000). AID 1672;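 active = fluorescence ratio B-score at or below minus 3 SD of library scores, with starting-brightness B-score within 2 SD, cut at about -4.2 in these data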;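 also: channel flux triggered by added potassium and thallium sulfate stimulus; B-score of peak minus minimum fluorescence over baseline after thallium stimulus; more negative B-score means stronger Kir2.1 block with less thallium influx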
Target sequence (P35561 whole entry, looked up): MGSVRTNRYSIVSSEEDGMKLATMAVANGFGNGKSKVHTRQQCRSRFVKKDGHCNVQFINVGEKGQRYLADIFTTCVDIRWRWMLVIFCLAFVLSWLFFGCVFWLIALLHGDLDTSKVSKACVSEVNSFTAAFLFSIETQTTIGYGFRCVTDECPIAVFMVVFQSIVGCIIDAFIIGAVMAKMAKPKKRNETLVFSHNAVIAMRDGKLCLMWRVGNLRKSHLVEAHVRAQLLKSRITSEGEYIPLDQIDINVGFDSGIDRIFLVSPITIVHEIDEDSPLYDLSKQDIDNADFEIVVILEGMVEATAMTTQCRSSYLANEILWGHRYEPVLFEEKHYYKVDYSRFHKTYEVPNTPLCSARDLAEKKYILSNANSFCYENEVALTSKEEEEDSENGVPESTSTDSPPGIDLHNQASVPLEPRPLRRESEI
TRPC4 spec 2: second selectivity test of TRPC6 inhibitors: effect on mouse TRPC4; HEK293 TRPC4/MOR, membrane potential dye fluorescence; channel activated by saturating DAMGO dose; shares compounds with TRPC6 inh; actives 42% (n = 920); inhibition, % at 10 µM;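 active = compounds whose fluorescence signal differed from control wells by over 3 SD, either direction, in both duplicate plates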
TRPC4 spec: mouse TRPC4 off-target activity of TRPC6 inhibitors; activity change, negative = inhibition, % at 10 µM; actives 61% (n = 920); HEK293 TRPC4/mu-opioid, membrane potential fluorescence; shares compounds with TRPC6 inh; AID 2777;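 active = rise or fall in signal beyond 3 SD of buffer-only wells in both replicate plates, either sign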;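 also: integrated kinetic ratio of fluorescence range over baseline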
HEK293 MPD ctr 2-1: second check of TRPC6 inhibitor effects in parental HEK293 cells | shares compounds with TRPC6 inh | signal change vs control, % at 10 µM | actives 31% (n = 920) | parental HEK293 membrane potential dye fluorescence; maximal acetylcholine challenge after compound addition;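 active = membrane potential signal moving either way by over 3 SD of the maximum-effect control, in both duplicate plates, meaning non-specific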
HEK293 MPD ctr-1: checks TRPC6 inhibitor effects in parental HEK293 cells. shares compounds with TRPC6 inh. parental HEK293 membrane potential dye fluorescence. membrane potential signal change, % at 10 µM. actives 60% (n = 920);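 active = membrane potential signal shifting up or down by more than 3 SD of buffer-only wells, on both duplicate plates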
HEK293 MPD ctr-2: counter-screen for TRPC6 modulators: effect in parental HEK293 cells | shares compounds with TRPC6 inh | membrane potential dye fluorescence | membrane potential signal change, % at 10 µM | actives 51% (n = 2,400) | AID 488924;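 active = membrane potential signal moves up or down beyond 5 SD from buffer-only wells, on both duplicate plates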
HEK293 MPD ctr 2-2: second check of TRPC6 modulator effects in parental HEK293 cells; shares compounds with TRPC6 inh; membrane potential dye fluorescence; after compound, maximal acetylcholine stimulation; inhibition, % at 10 µM; actives 14% (n = 2,400); AID 488926;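 active = membrane potential signal drops by more than 5 SD from the mean control signal, in both duplicate plates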
TRPC4/MOR mod: mouse TRPC4 off-target activity of TRPC6 modulators; HEK293 TRPC4/mu-opioid, membrane potential fluorescence; actives 69% (n = 2,400); shares compounds with TRPC6 inh; percent change from control (negative = decrease, positive = increase), % at 10 µM;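 active = membrane potential signal moved up or down beyond 5 SD of buffer control wells, in both duplicate plates, actives on both sides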
TRPC4 ctr inh 2: second check of whether TRPC6 modulators also affect mouse TRPC4. shares compounds with TRPC6 inh. HEK293 TRPC4/mu-opioid, membrane potential dye fluorescence; stimulated with maximal-effect DAMGO. inhibition, % at 10 µM. actives 55% (n = 2,400). AID 488928;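 active = drop in membrane potential signal beyond 5 SD of the control wells in both duplicate plates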;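 also: TRPC4 counter screen for TRPC6 hits run under conditions tuned for TRPC6 not TRPC4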
TRPC6 block conf: confirmation of mouse TRPC6 inhibitors; shares compounds with TRPC6 inh; HEK293-TRPC6, membrane potential dye, ACh-evoked depolarization; inhibition, % at 10 µM; actives 43% (n = 3,300); AID 488960;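 active = fluorescence ratio falls more than 5 SD below the full-stimulation control mean, in both duplicate runs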;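 also: integrated fluorescence ratio of peak minus minimum over baseline after agonist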
TRPC6 act confirm: mouse TRPC6 activator confirmation | shares compounds with TRPC6 inh | HEK293-TRPC6 membrane potential dye fluorescence, FDSS | activation, % at 10 µM | actives 11% (n = 2,800) | AID 488961;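 active = ratio signal rise beyond 5 SD above unstimulated control wells' mean, seen in both duplicate runs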
Numbers stand for hits; 0 = inactive; - = no result given. This is a sample that favours compounds with a hit; in the whole collection about 2.9% have one here.

SMILES	TRPC4 inh	TRPC4 agonist	TRPC4 PAM	TRPC6 act	TRPC6 inh	Kir21 inh	HEK293 MPD ctr-2	HEK293 MPD ctr 2-2	TRPC4/MOR mod	TRPC4 ctr inh 2	TRPC6 block conf	TRPC6 act confirm	others
COc1ccc2[nH]c3c(=O)n(CCCC(=O)NC4CCCCC4C)c(=S)[nH]c3c2c1 (stereo not drawn)	0	0	0	0	0	0	-	-	-	-	-	-
Cc1ccc(-c2ccc(OC(=O)c3ccc(=O)[nH]c3)c(C)c2)cc1	0	0	0	0	-5.1	0	0	0	0	0	0	0
O=C(NCCCN1CCOCC1)c1ccc2c(c1)N(Cc1cccc(Cl)c1)C(=O)CS2	0	0	0	0	-5	0	664%	160%	133%	41%	93%	-
COCCN(C(=O)Cn1nnc2ccccc21)C(C(=O)NC1CCCCC1)c1ccc(OC)cc1OC (stereo not drawn)	0	0	0	38	0	0	818%	173%	163%	0	-	354%
Cc1ccc(C(C(=O)NC2CCCCC2)N(C(=O)Cc2c[nH]c3ccccc23)c2ccccc2C)o1 (stereo not drawn)	0	0	0	0	0	0	-	-	-	-	-	-
CCN(CC(=O)Nc1c(F)cccc1F)C(=O)/C=C/c1ccc2c(c1)OCO2	0	0	0	0	0	0	-	-	-	-	-	-
Brc1ccc2nc(-c3c[nH]c4ccccc34)cn2c1	0	0	0	0	-6.3	0	0	0	-10%	54%	0	0
CC1CCCN(CCCNC(=O)C2CCCN(c3ncnc4c3nc3n4CCCCC3)C2)C1 (stereo not drawn)	0	0	0	0	0	0	-	-	-	-	-	-
COc1ccc(C(=O)OCC2CC(c3ccccc3)=NO2)cc1OC (stereo not drawn)	0	0	0	0	-5.1	0	0	0	0	0	0	0
Cc1cc(C)cc(N(C(=O)Cc2cccs2)C(C(=O)NC2CCCCC2)c2ccccn2)c1 (stereo not drawn)	0	0	0	0	0	0	-	-	-	-	-	-
CCN(CC)CC#CC(O)(c1ccccc1)c1ccccc1	0	0	0	0	-13.7	0	-	-	-	-	80.2%	0	TRPC4 spec 2=0;TRPC4 spec=1.8%;HEK293 MPD ctr 2-1=-31.0%;HEK293 MPD ctr-1=5.0%
Cc1cc(C)n2[nH]c(=O)c(N=Nc3ccccc3)c2n1	0	0	0	0	-7.4	0	-	-	-	-	0	0	TRPC4 spec 2=0;TRPC4 spec=-24%;HEK293 MPD ctr 2-1=0;HEK293 MPD ctr-1=-388%
CCCc1nc2c(C)cc(C)cc2c(N)c1CC	0	0	0	0	-5.99	0	-94.0%	0	-18.5%	60.5%	0	0
